Source: PubChem (several laboratories)
SMARCA2 act = SMARCA2 (BRM) function activators, primary screen, cell-based, luminescence, high throughput; activation, % at 9.1 µM; 370,000 tested, 1% active; MG213 cells, MMTV-luciferase reporter, dexamethasone, overnight; AID 652017, 2013; in the data active = activation above about 7.8%;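 also: 0% = vehicle wells and 100% = reference activator wells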
CFTR F508del cor = F508del CFTR correction, initial screen, CFBE line, single point. CFBE cells, YFP halide quenching; stimulated with forskolin plus potentiator P3; % fluorescence drop versus neutral controls. activity (quench increase), % at 7.58 µM. 350,000 tested, 0.36% active. AID 720511, 2013;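 active = mean added fluorescence quench of at least 8% versus neutral control, with both replicates also reaching 8%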;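 also: cells transiently co-express mutant CFTR-F508del with the halide-sensitive YFP; corrector assay measuring rescue of mutant channel to the surface after 24 h compound exposure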
MC4R antag cAMP = MC4R antagonists of cAMP signaling, primary screen, cell-based, TR-FRET, antagonist arm of biased-ligand search; Melanocortin receptor 4 (Homo sapiens), P32245; 360,000 tested, 0.48% active; MC4R-expressing cells, MTII-stimulated cAMP, LANCE TR-FRET; inhibition, % at 6.5 µM;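 active = inhibition above its plate's cutoff, the mean of tested wells on that plate plus 3 SD, cut at about 29% in these data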;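 also: 0% = Melanotan II alone and 100% = Melanotan II plus saturating MCL0020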
Target sequence (P32245 whole entry, looked up): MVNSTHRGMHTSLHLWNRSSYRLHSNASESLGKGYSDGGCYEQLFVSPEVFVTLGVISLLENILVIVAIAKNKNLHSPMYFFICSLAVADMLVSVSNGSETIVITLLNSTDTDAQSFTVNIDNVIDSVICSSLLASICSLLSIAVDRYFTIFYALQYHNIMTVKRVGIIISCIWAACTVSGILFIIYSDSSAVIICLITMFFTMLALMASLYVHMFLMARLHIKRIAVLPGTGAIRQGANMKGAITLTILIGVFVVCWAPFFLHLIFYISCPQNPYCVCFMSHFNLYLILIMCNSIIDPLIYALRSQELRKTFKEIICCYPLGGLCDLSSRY
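system = U2OS cells with stable human MC4R expression | also added = Melanotan II challenge after compound preincubation | dosing = one concentration, 6.5 µM nominal | incubation = compound 30 min, challenge 1 h, detection 1 h | measured by = TR-FRET with Eu-cAMP and labeled anti-cAMP, 671 nm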
MC4R ag barr = MC4R agonists recruiting beta-arrestin, primary screen, cell-based, luminescence, agonist arm of biased-ligand search; Melanocortin receptor 4 (Homo sapiens), P32245; U2OS MC4R beta-arrestin complementation; percent of melanotan II response, DMSO zero; activation, % at 8.9 µM; 360,000 tested, 0.98% active;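 active = activation above a per-plate cutoff, the mean activation of sample wells on that plate plus 3 SD, cut at about 8% in these data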
U2OS cAMP counter = nonselective cAMP signaling inhibitors, parental cells, counter-screen for MC4R biased antagonist project, cell-based, TR-FRET, U2OS, forskolin, triplicate. inhibition, % at 6.5 µM. shares compounds with MC4R antag cAMP. 1,600 tested, 26% active. LANCE TR-FRET;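 active = mean inhibition over triplicates above the low-control well mean plus 3 SD, set per campaign, cut at about 13% in these data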;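 also: signal is single emission at 671 nm which falls as cellular cAMP rises; 0% = forskolin-stimulated wells and 100% = buffer without forskolin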
MC4R antag conf = MC4R cAMP antagonists, retest, confirmation, cell-based, TR-FRET | shares compounds with MC4R antag cAMP | 1,600 tested, 27% active | MC4R-expressing cells, MTII-stimulated cAMP | inhibition, % at 6.5 µM; in the data active = inhibition above about 29%;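 also: 0% = agonist stimulated wells alone and 100% = agonist stimulated wells plus saturating reference antagonist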
* marks the source's active call; other numbers are inactive results; · = no result given; ! = not active in a repeat. The list is not random: actives were taken first. Their share in the collection is about 2.1%.

SMILES	SMARCA2 act	CFTR F508del cor	MC4R antag cAMP	MC4R ag barr	U2OS cAMP counter	MC4R antag conf
COc1cccc(/C=C/C2=CC(C)(C)NC(=S)N2)c1	2.3	0.4	28.7*	-1.8	-3.1	-9.6
CC(C)CC(N)c1csc(NC(=O)NCCc2ccccc2)n1 (configuration not stated)	-4.6	-0.4	-2.7	-1.6	·	·
C[C@H](CO)N1C[C@H](C)[C@H](CN(C)S(C)(=O)=O)Oc2c(NC(=O)C3CC3)cccc2C1=O	·	1.8	·	·	·	·
CCOC(=O)CSc1ccc(-c2nc3cc(C)c(C)cc3[nH]2)cn1	-1.4	·	33.9*	-3.1	8.4	6.1
O=C1c2ccccc2C(Nc2ccc(F)c(Cl)c2)N1c1ccccn1 (configuration not stated)	1.1	0.9	7.4	7.7	·	·
CC1(C)Cc2c(sc3[nH]c(=S)n(Cc4ccco4)c(=O)c23)CO1	-2.9	·	34.2*	-0.1	7.1	16.7
CC(C)NC(=O)Nc1cccc2c1O[C@H](CN(C)S(=O)(=O)c1ccc(F)cc1)[C@H](C)CN([C@@H](C)CO)C2=O	·	-2.6	·	·	·	·
CCn1c2ccccc2c2cc(/C=N/NC(=O)c3ccc(O)cc3)ccc21	0.1	-0.1	29.0*	5.5	5.5	8.7
CCN(CC)S(=O)(=O)c1ccc(Cl)c(C(=O)OC2CC(C)OC2=O)c1 (configuration not stated)	-3.5	-3.7	39.9*	1.9	9.4	20.3
COc1ccc(Cl)cc1C(=O)OCC(=O)NC(=O)c1cccn1C	-2.6	·	5.1	0.6	·	·
Cc1ccc(NC(=O)COC(=O)Cn2c(C)csc2=O)cc1	-4.0	·	0.3	-1.4	·	·
O=C(C[C@H]1CC[C@@H]2[C@H](COC[C@H](O)CN2C(=O)Nc2ccc(F)cc2)O1)NC1Cc2ccccc2C1	·	-3.8	·	·	·	·
CC(C(=O)c1ccccc1)[n+]1cccc(C(N)=O)c1 (configuration not stated)	-2.0	1.2	33.0*	0.5	-4.5	-20.2
CCNc1ccc(C(=O)OCC(=O)NC(=O)NCC(C)C)cc1[N+](=O)[O-]	-4.3	0.1	9.8	-3.2	·	·
Cc1ccc(CS(=O)(=O)c2ncc(Cl)c(C(=O)Nc3ccc(OC(F)F)cc3)n2)cc1	-5.7	4.4	40.5*	-4.1	23.2*	13.2
CCOc1cc(/C=C2\C(=N)N3N=C(S(C)(=O)=O)SC3=NC2=O)ccc1OCCOc1cccc(OC)c1	2.4	0.3	7.9	0.3	·	·
CSc1nnc(NC(=O)c2nc(S(=O)(=O)Cc3ccccc3F)ncc2Cl)s1	-6.0	3.2	40.7*	-2.2	17.5*	38.0*
C[C@@H]1CCCCO[C@@H](CN(C)S(=O)(=O)c2cccs2)[C@@H](C)CN([C@@H](C)CO)C(=O)c2cc(NC(=O)Nc3ccc(C(F)(F)F)cc3)ccc2O1	·	0.4	·	·	·	·
C[C@H]1Cn2cnc(C(=O)Nc3ccccc3)c2C(=O)N1	-2.3	-8.8	31.0*	-0.7	-1.1	-0.8
O=C(COC(=O)c1ccc(Cl)c(S(=O)(=O)N2CCCC2)c1)NC1CCCCC1	-1.7	-1.9	5.3	-4.1	·	·
Cc1ccc(S(=O)(=O)N[C@@H]2CC[C@@H](CCNC(=O)Nc3ccc(Cl)cc3)O[C@H]2CO)cc1	·	1.9	·	·	·	·
Cc1cccc(Nc2nc(N)nc(N)c2N=O)c1	-0.9	-0.5	-9.9	-1.6	·	·
CCOC(=O)c1cc(-c2ccccc2)sc1NC(=O)CC	-1.6	·	10.7	1.6	·	·
COc1ccc(-c2cc(C(=O)Nc3cc(OC)cc(C(=O)Nc4cccc(C(F)(F)F)c4)c3)[nH]n2)cc1	3.4	5.8	30.8*!	6.9	6.0	18.6
Cc1ccc(-c2cnc3c(c2)C(=O)N([C@@H](C)CO)C[C@@H](C)[C@@H](CN(C)Cc2ccccc2C(=O)O)O3)cc1	·	0.5	·	·	·	·
CCS(=O)(=O)c1ncc(Cl)c(C(=O)Nc2ccc(C)cc2)n1	-8.7	-11.5	0.1	-0.4	·	·
